Assay results from different studies.
Compare with care: the assays were run in different laboratories.
Sample: plasma

CC(C)(O)c1ccccc1-c1ccc2[nH]c(/C=C/c3ccc(C(F)(F)F)cc3)nc2c1
AUC(0-t) (male human; oral, 225 mg, single dose, fasted, healthy volunteers): 27900 ng·h/mL

Cn1c(=O)oc2ccc(-c3ccc(C[C@@H](C#N)NC(=O)[C@@H]4CNCCCO4)cc3)cc21
AUC (male human; oral, 15 mg, single dose, healthy volunteers): 4.17 µM·h

Cc1ccc(C(=O)N(CCCN)[C@@H](c2oc3cc(Cl)ccc3c(=O)c2Cc2ccccc2)C(C)C)cc1
AUC (human; intravenous, 5 mg/m², single dose, patients, infusion): 8960 ng·h/mL

Cn1cc(-c2ccc(S(=O)(=O)[C@@H]3C[C@@H](C(=O)NC4(C#N)CC4)N(C(=O)C4(C(F)(F)F)CC4)C3)c(C(F)(F)F)c2)cn1
AUC(0-inf) (human; oral, 300 mg, single dose, fasted, healthy volunteers): 21000 ng·h/mL

COc1cc(C(=O)NC2CCN(C)CC2)c(F)cc1Nc1ncc(C(F)(F)F)c(Oc2cccc3c2C(=O)N(C)C3)n1
AUC (human; oral, 200 mg, multiple doses, once daily, steady state, patients): 43.7 µM·h

COc1cc(C(=O)NC2CCN(C)CC2)c(F)cc1Nc1ncc(C(F)(F)F)c(Oc2cccc3c2C(=O)N(C)C3)n1
AUC (human; oral, 50 mg, multiple doses, once daily, steady state, patients): 4.89 µM·h

CCc1nc2c(C)cc(N3CCN(CC(=O)N4CC(O)C4)CC3)cn2c1N(C)c1nc(-c2ccc(F)cc2)c(C#N)s1
AUC(0-inf) (human; oral, 150 mg, single dose, fed, healthy volunteers): 6700 ng·h/mL

CC(C)n1cc(C#N)c2cc(-n3cc(C(=O)O)cn3)ccc21
AUC(0-inf) (human; oral, 100 mg, single dose, fasted, healthy volunteers): 19600 ng·h/mL

CO[C@H]1CC[C@H](N2C(=O)CNc3ncc(-c4ccc(C(C)(C)O)nc4)nc32)CC1
AUC(0-t) (human; oral, 60 mg, multiple doses, patients): 2950 ng·h/mL

COc1ccc([C@@H]2CN(C(=O)[C@@H](O)CO)C[C@@]2(C)[C@@H](C)O)cc1OC1CN(c2ccc(C)cn2)C1
AUC(0-t) (human; oral, 40 mg, single dose, healthy volunteers): 7650 ng·h/mL

CO[C@@H]1[C@H](OC(=O)N2CC(CCN3CCOCC3)C2)CC[C@]2(CO2)[C@H]1[C@@]1(C)O[C@@H]1CC=C(C)C
AUC(0-t) (human; subcutaneous, 4.8 mg, single dose, healthy volunteers): 21.6 ng·h/mL

COCCOc1cnc2ccn([C@H](C)c3nnc4c(F)cc(-c5cnn(C)c5)cn34)c(=O)c2c1
AUC(0-t) (human; oral, 400 mg, multiple doses, once daily, patients): 49600 ng·h/mL
